Results taken from PMC9328817 (Journal of Food and Drug Analysis, 2016).
Where a SMILES comes first, the peptide text is derived from it.

Experiments:
HepG2 cells = assay: MTT viability assay; type: cell-based; conditions: for Inhibitory effect on the growth of HepG2 cancer cells (in words): 0-1 mg/mL; for Growth inhibition of HepG2 cells: highest concentration tested 1 mg/mL, 24, 48 and 72 hours
Method in brief: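 HepG2 cells were grown in DMEM with 10% FBS, L-glutamine and 1% penicillin/streptomycin at 37°C, humidified, 5% CO2, and treated in log phase at 80% confluence. After seeding and 24 h incubation, cells received peptides at 0–1 mg/mL for 24, 48 or 72 h. MTT was added (4 h, dark, 37°C), DMSO was added, and A570 was read against untreated cells.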

cancer cell growth = conditions: cited from earlier work

Molecule: CC(C)C[C@H](NC(=O)[C@H](CCC(N)=O)NC(=O)[C@H](CC(=O)O)NC(=O)[C@H](CCC(N)=O)NC(=O)[C@H](CCC(N)=O)NC(=O)[C@H](CCC(=O)O)NC(=O)[C@H](CC(=O)O)NC(=O)[C@H](CCC(=O)O)NC(=O)[C@@H](NC(=O)[C@H](CCC(N)=O)NC(=O)[C@H](CCC(N)=O)NC(=O)[C@H](CCC(N)=O)NC(=O)[C@H](CCC(=O)O)NC(=O)[C@H](CCC(=O)O)NC(=O)[C@@H](N)CC(C)C)[C@@H](C)O)C(=O)O [LL-15] (H-LEEQQQTEDEQQDQL-OH)
- Inhibitory effect on the growth of HepG2 cancer cells (in words) (HepG2 cells): no significant inhibitory effects
- Growth inhibition of HepG2 cells (HepG2 cells): about 20%

Molecule: CC(C)C[C@H](NC(=O)CNC(=O)[C@@H](N)CCCNC(=N)N)C(=O)N[C@@H](Cc1c[nH]cn1)C(=O)N1CCC[C@H]1C(=O)N[C@H](C(=O)N1CCC[C@H]1C(=O)N[C@@H](CCC(N)=O)C(=O)O)C(C)C [RQ-8] (H-RGLHPVPQ-OH)
- Inhibitory effect on the growth of HepG2 cancer cells (in words) (HepG2 cells): no significant inhibitory effects
- Growth inhibition of HepG2 cells (HepG2 cells): about 20%

Molecule: CC(C)C[C@H](NC(=O)[C@H](CCCNC(=N)N)NC(=O)[C@H](Cc1c[nH]cn1)NC(=O)[C@H](CC(C)C)NC(=O)[C@H](CCC(=O)O)NC(=O)[C@H](CCC(=O)O)NC(=O)[C@H](CC(C)C)NC(=O)[C@@H](N)Cc1ccc(O)cc1)C(=O)N[C@@H](CC(N)=O)C(=O)N[C@@H](C)C(=O)NCC(=O)N[C@@H](Cc1ccc(O)cc1)C(=O)O [YY-11] (H-YLEELHRLNAGY-OH)
- Inhibitory effect on the growth of HepG2 cancer cells (in words) (HepG2 cells): no significant inhibitory effects
- Growth inhibition of HepG2 cells (HepG2 cells): about 20%

B1: lactoferrin: iron-binding multifunctional protein in camel milk (protein, UniProt Q9TUM0 20-708, looked up)
Lactotransferrin: ASKKSVRWCTTSPAESSKCAQWQRRMKKVRGPSVTCVKKTSRFECIQAISTEKADAVTLDGGLVYDAGLDPYKLRPIAAEVYGTENNPQTHYYAVAIAKKGTNFQLNQLQGLKSCHTGLGRSAGWNIPMGLLRPFLDWTGPPEPLQKAVAKFFSASCVPCVDGKEYPNLCQLCAGTGENKCACSSQEPYFGYSGAFKCLQDGAGDVAFVKDSTVFESLPAKADRDQYELLCPNNTRKPVDAFQECHLARVPSHAVVARSVNGKEDLIWKLLVKAQEKFGRGKPSGFQLFGSPAGQKDLLFKDSALGLLRISSKIDSGLYLGSNYITAIRGLRETAAEVELRRAQVVWCAVGSDEQLKCQEWSRQSNQSVVCATASTTEDCIALVLKGEADALSLDGGYIYIAGKCGLVPVLAESQQSPESSGLDCVHRPVKGYLAVAVVRKANDKITWNSLRGKKSCHTAVDRTAGWNIPMGLLSKNTDSCRFDEFLSQSCAPGSDPRSKLCALCAGNEEGQNKCVPNSSERYYGYTGAFRCLAENVGDVAFVKDVTVLDNTDGKNTEQWAKDLKLGDFELLCLNGTRKPVTEAESCHLAVAPNHAVVSRIDKVAHLEQVLLRQQAHFGRNGRDCPGKFCLFQSKTKNLLFNDNTECLAKLQGKTTYEEYLGPQYVTAIAKLRRCSTSPLLEACAFLMR
- Reduction of cancer cell growth (cancer cell growth): 56%
